Experimental data taken from ChEMBL document CHEMBL1144220, “Screening helix-threading peptides for RNA binding using a thiazole orange displacement assay” (Bioorg Med Chem, 2008).
Square brackets hold non-standard residues; d marks the D form. Peptide text beside a SMILES is read from it. * marks the point of attachment. X1 = C=CCc1ccc(-c2cc(Nc3ccc(CN)cc3)c3cccc(C(=O)*)c3n2)cc1; X2 = C=CCc1ccc(-c2cc(Nc3ccccc3)c3cccc(C(=O)*)c3n2)cc1; AllylGly = C=CC[C@H](N)C(=O)O; Dap = NC[C@H](N)C(=O)O

Experiments:
[1] = Displacement of thiazole orange from RNA A by fluorescent intercalator displacement assay
Summary of the method: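 Pre-formed complex of RNA A (100 nM) with thiazole orange (50 nM), in 50 mM Bis-Tris·HCl pH 7.0, 100 mM NaCl, 10 mM MgCl2, 15 min. Added to a peptide titration and held ~15 min at 25 °C. Fluorescence read at ex 485 / em 535 nm, minus dye-only background. […] Three independent runs, mean ± SD.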

RNA A (synthetic) = test: Binding affinity to RNA A by quantitative ribonuclease V1 footprinting assay

SMILES | Kd [1] [µM] | Binding affinity (RNA A (synthetic)) [µM] | Activity [1] [%]
C=CCc1ccc(-c2cc(Nc3ccccc3)c3cccc(C(=O)N[C@@H](CCCNC(=N)N)C(=O)N[C@@H](CC(C)C)C(=O)N[C@@H](CC(C)C)C(=O)N[C@@H](CC=C)C(N)=O)c3n2)cc1 | > 30 |  | 
CC(C)C[C@H]1NC(=O)[C@H](CCCNC(=N)N)NC(=O)c2cccc3c(Nc4ccccc4)cc(nc23)-c2ccc(cc2)C/C=C/C[C@@H](C(N)=O)NC(=O)[C@@H](CC(C)C)NC1=O | 10.1 |  | 
N=C(N)NCCC[C@@H]1NC(=O)c2cccc3c(Nc4ccccc4)cc(nc23)-c2ccc(cc2)C/C=C/C[C@@H](C(N)=O)NC(=O)CNC1=O | 3.9 |  | 
NCCCC[C@H]1NC(=O)[C@H](Cc2ccccc2)NC(=O)[C@H](CN)NC(=O)c2cccc3c(Nc4ccc(CN)cc4)cc(nc23)-c2ccc(cc2)C/C=C/C[C@@H](C(N)=O)NC1=O | 2.7 | 2.3 | 
N=C(N)NCCC[C@@H]1NC(=O)c2cccc3c(Nc4ccccc4)cc(nc23)-c2ccc(cc2)C/C=C/C[C@@H](C(N)=O)NC1=O | 3.6 |  | 
CC(C)C[C@@H]1NC(=O)[C@H](CC(N)=O)NC(=O)[C@H](CCCNC(=N)N)NC(=O)c2cccc3c(Nc4ccccc4)cc(nc23)-c2ccc(cc2)C/C=C/C[C@@H](C(N)=O)NC1=O | 18.9 |  | 
CC(C)C[C@@H]1NC(=O)[C@H](CCCNC(=N)N)NC(=O)c2cccc3c(Nc4ccccc4)cc(nc23)-c2ccc(cc2)C/C=C/C[C@@H](C(N)=O)NC(=O)[C@H](CC(N)=O)NC1=O | 6.2 |  | 
NCCCC[C@@H]1NC(=O)[C@H](CN)NC(=O)c2cccc3c(Nc4ccc(CN)cc4)cc(nc23)-c2ccc(cc2)C/C=C/C[C@@H](C(N)=O)NC(=O)CNC1=O | 0.22 | 0.05 | 
NCCCC[C@H]1NC(=O)[C@@H](Cc2ccccc2)NC(=O)[C@H](CN)NC(=O)c2cccc3c(Nc4ccc(CN)cc4)cc(nc23)-c2ccc(cc2)C/C=C/C[C@@H](C(N)=O)NC1=O | 4.4 | 8.6 | 
C=CCc1ccc(-c2cc(Nc3ccc(CN)cc3)c3cccc(C(=O)N[C@@H](CN)C(=O)N[C@@H](CCCCN)C(=O)NCC(=O)N[C@@H](CC=C)C(N)=O)c3n2)cc1 (X1-[Dap]KG[AllylGly]-NH2) | 0.71 | 0.33 | 
NC[C@@H]1O[C@H](O[C@H]2[C@@H](O)[C@H](O[C@H]3[C@@H](O)[C@H](N)C[C@H](N)[C@H]3O[C@H]3O[C@H](CN)[C@@H](O)[C@H](O)[C@H]3N)O[C@@H]2CO)[C@H](N)[C@@H](O)[C@@H]1O | > 60 |  | 
NCCCC[C@H]1NC(=O)CNC(=O)[C@H](CN)NC(=O)c2cccc3c(Nc4ccc(CN)cc4)cc(nc23)-c2ccc(cc2)C/C=C/C[C@@H](C(N)=O)NC1=O | 0.6 | 0.27 | 96
N=C(N)NCCC[C@@H]1NC(=O)c2cccc3c(Nc4ccccc4)cc(nc23)-c2ccc(cc2)C/C=C/C[C@@H](C(N)=O)NC(=O)[C@@H](CC(N)=O)NC(=O)[C@@H](CC(N)=O)NC1=O | 13.4 |  | 
C=CCc1ccc(-c2cc(Nc3ccccc3)c3cccc(C(=O)N[C@@H](CCCNC(=N)N)C(=O)N[C@@H](CC(N)=O)C(=O)N[C@@H](CC(N)=O)C(=O)N[C@@H](CC=C)C(N)=O)c3n2)cc1 (X2-RNN[AllylGly]-NH2) | 14.2 |  | 
N=C(N)NCCC[C@@H]1NC(=O)c2cccc3c(Nc4ccccc4)cc(nc23)-c2ccc(cc2)C/C=C/C[C@@H](C(N)=O)NC(=O)CNC(=O)[C@H](CCCCN)NC1=O | 0.35 |  | 
CC(C)[C@H](NC(=O)[C@H](CO)NC(=O)CCCN)C(=O)NCc1ccc(Nc2ccnc3c(C(=O)N[C@@H](CCCNC(=N)N)C(N)=O)cccc23)cc1 | 13.2 | 3.3 | 
NC[C@H]1O[C@H](O[C@H]2[C@H](O)[C@@H](O[C@H]3O[C@H](CO)[C@@H](O)[C@H](N)[C@H]3O)[C@H](N)C[C@@H]2N)[C@H](O)[C@@H](O)[C@@H]1O [KANAMYCIN] | > 100 |  | 
N=C(N)NCCC[C@@H]1NC(=O)c2cccc3c(Nc4ccccc4)cc(nc23)-c2ccc(cc2)C/C=C/C[C@@H](C(N)=O)NC(=O)[C@H](CC(N)=O)NC(=O)[C@H](CC(N)=O)NC1=O | 1.4 |  | 
CC(C)C[C@@H]1NC(=O)[C@H](CC(C)C)NC(=O)[C@H](CCCNC(=N)N)NC(=O)c2cccc3c(Nc4ccccc4)cc(nc23)-c2ccc(cc2)C/C=C/C[C@@H](C(N)=O)NC1=O | > 30 |  | 
C=CCc1ccc(-c2cc(Nc3ccccc3)c3cccc(C(=O)N[C@@H](CCCNC(=N)N)C(=O)N[C@H](CC(C)C)C(=O)N[C@H](CC(C)C)C(=O)N[C@@H](CC=C)C(N)=O)c3n2)cc1 | > 30 |  | 
